What was measured:
L1210 [1] = test: Inhibition of mouse L1210 (murine leukemia) cell growth measured using a modification of the MTT36 colorimetric assay of Mosmann; assay type: functional, cell-based
Thymidylate synthase [2] = biological target: T1, Thymidylate synthase (Homo sapiens, UniProt P04818); test: (§1) Inhibition of human Thymidylate synthase
CCRF-CEM = test: Inhibition of human lymphoblastic leukemia (CCRF-CEM) cell growth measured using a modification of the MTT36 colorimetric assay of Mosmann; assay type: functional, cell-based
Thymidylate synthase [3] = biological target: T1, Thymidylate synthase; test: as §1; remark: listed apart in the source
GC3/MTK- = test: Inhibition of cellular growth in human adenocarcinoma cell line (GC3/M TK) deficient in thymidine kinase; assay type: functional, cell-based
L1210 [4] = test: The ratio of IC50 of the inhibitor (assayed in L1210 cells) in presence and absence of thymidine; assay type: functional, Mus musculus
How it was run: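 Murine L1210 leukemia cells grown in RPMI-1640 with 5% fetal calf serum and 0.5% DMSO, seeded at 1000 cells/well, over nine 2-fold serial dilutions of compound, with or without 10 μM thymidine replenished daily over 3 days.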

Thymidylate synthase [5] = biological target: T2, Thymidylate synthase (Escherichia coli, UniProt C3SWJ7); test: (§2) Inhibition of purified Escherichia coli Thymidylate synthase
Thymidylate synthase [6] = biological target: T2, Thymidylate synthase; test: as §2; remark: listed apart in the source
[7] = Partition coefficient (logP); assay type: physicochemical; settings: octanol/water
Thymidylate synthase [8] = biological target: T1, Thymidylate synthase; test: Compound was tested for TS activity against human Thymidylate synthase by tight binding kinetics

T2 sequence (C3SWJ7 whole entry): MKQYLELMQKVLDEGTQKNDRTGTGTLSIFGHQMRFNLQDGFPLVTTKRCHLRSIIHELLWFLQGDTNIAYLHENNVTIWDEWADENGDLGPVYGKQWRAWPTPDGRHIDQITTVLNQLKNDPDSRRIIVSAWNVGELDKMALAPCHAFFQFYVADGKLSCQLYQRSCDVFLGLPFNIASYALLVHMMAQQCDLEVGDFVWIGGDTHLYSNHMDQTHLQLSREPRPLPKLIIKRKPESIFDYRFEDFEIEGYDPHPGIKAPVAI
T1 sequence (P04818 whole entry): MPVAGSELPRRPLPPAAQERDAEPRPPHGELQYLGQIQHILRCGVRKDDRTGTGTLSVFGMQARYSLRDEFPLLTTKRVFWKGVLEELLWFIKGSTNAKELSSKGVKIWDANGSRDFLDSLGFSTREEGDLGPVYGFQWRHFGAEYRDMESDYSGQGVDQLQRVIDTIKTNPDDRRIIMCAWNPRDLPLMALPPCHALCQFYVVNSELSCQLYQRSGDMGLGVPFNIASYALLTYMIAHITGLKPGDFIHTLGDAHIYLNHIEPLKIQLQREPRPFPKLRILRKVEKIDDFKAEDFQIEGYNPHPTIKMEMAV

Row | SMILES | IC50 (L1210 [1]) | Ki (Thymidylate synthase [2]) | IC50 (CCRF-CEM) | Ki (Thymidylate synthase [3]) | IC50 (GC3/MTK-) | Thymidine shift (L1210 [4]) | Ki (Thymidylate synthase [5]) | Ki (Thymidylate synthase [6]) | logP [7] | Ki (Thymidylate synthase [8])
1 | Nc1nc(O)c2c(Sc3ccncc3)c(Cl)ccc2n1 | 1.3 µM | 0.018 µM | 2.1 µM | 0.02 µM | 2.05 µM | ~14 |  |  |  | 
2 | Cc1nc(O)c2c(Sc3cccnc3)c(C)ccc2n1 | > 2.5 µM | 1.1 µM | > 2.5 µM | 0.31 µM | > 2.5 µM |  | 9.3 µM | 1.7 µM |  | 
3 | Cc1nc(O)c2c(Sc3ccc([N+](=O)[O-])cc3)c(C)ccc2n1 | 3 µM | 0.078 µM | 2.9 µM | 0.056 µM | > 4 µM | 3.3 | 0.73 µM | 0.49 µM | 3.29 | 
4 | Cc1nc(O)c2c(Sc3ccncc3)cccc2n1 |  |  | > 26.9 µM | 0.96 µM | > 26.9 µM |  | 30 µM | 10 µM |  | 
5 | Cc1nc(O)c2c(Sc3ccnc(C(F)(F)F)c3)c(C)ccc2n1 |  |  |  | 0.07 µM |  |  | 0.54 µM | 0.23 µM |  | 
6 | COc1cc(Sc2c(C)ccc3nc(C)nc(O)c23)ccn1 |  | 0.046 µM |  | 0.037 µM | > 5 µM |  | 0.71 µM | 0.28 µM |  | 
7 | Cc1nc(O)c2c(Sc3ccccc3)cccc2n1 | > 4.2 µM |  | > 4.2 µM | > 10 µM |  |  |  | > 10 µM |  | 
8 | COc1ccc2nc(C)nc(O)c2c1Sc1ccncc1 | 21 µM |  | 26 µM |  | 32 µM |  | 3.9 µM | 1.5 µM |  | 
9 | Cc1nc(O)c2c(Sc3ccncc3)c(O)ccc2n1 | > 50 µM |  | > 50 µM | 8.8 µM | > 50 µM | 1 | 190 µM | 51 µM |  | 
10 | Cc1nc(O)c2c(Sc3ccnnc3)c(C)ccc2n1 |  |  |  | 0.087 µM | > 12.5 µM |  | 1.1 µM | 0.6 µM |  | 
11 | Cc1nc(O)c2c(Sc3ccc(C(=O)O)cc3)c(C)ccc2n1 | 50 µM | 0.065 µM | > 50 µM | 0.141 µM | > 50 µM | >5 |  |  |  | 
12 | Cc1nc(O)c2c(Oc3ccccc3)cccc2n1 | > 50 µM |  | > 50 µM | > 100 µM |  |  |  | > 100 µM |  | 
13 | Cc1ccc2nc(N)nc(O)c2c1Sc1ccc(C(=O)N[C@H](CCC(=O)O)C(=O)O)cc1 | 2.5 µM |  | 0.52 µM |  | 1.7 µM | ~8 |  |  |  | 0.000124 µM
14 | Cc1nc(O)c2c(Sc3ccc(C(=O)N[C@H](CCC(=O)O)C(=O)O)cc3)c(C)ccc2n1 | 1.05 µM |  | 0.99 µM |  | 4.1 µM | >22 |  |  |  | 0.00131 µM
15 | Cc1ccc2nc(N)nc(O)c2c1Sc1ccnnc1 | 1.6 µM |  | 0.88 µM | 0.013 µM | 1.5 µM | 17.6 |  |  |  | 
16 | Cc1nc(O)c2c(Sc3ccnc(N(C)C)c3)c(C)ccc2n1 | 4.05 µM | 0.058 µM | 10.5 µM | 0.08 µM | 18 µM | 4.25 |  |  |  | 
17 | Cc1cc(Sc2c(C)ccc3nc(C)nc(O)c23)ccn1 | 4.2 µM | 0.066 µM | 4.2 µM | 0.039 µM | 5 µM |  | 0.53 µM | 0.24 µM |  | 
18 | Cc1nc(O)c2c(Sc3ccncc3)c(C)ccc2n1 | 3.5 µM | 0.058 µM | 5.2 µM | 0.093 µM | 6 µM | >14 | 0.82 µM | 0.5 µM | 2.16 | 
19 | Cc1ccc2nc(N)nc(O)c2c1Sc1ccnc(N(C)C)c1 | 1.8 µM | 0.05 µM | 4.9 µM | 0.032 µM | 5.2 µM | >20 |  |  |  | 
20 | Cc1nc(O)c2c(Sc3ccccn3)cccc2n1 | > 50 µM | 190 µM | > 50 µM | 120 µM | > 50 µM | 1 | > 80 µM | > 80 µM |  | 
21 | CCc1ccc2nc(C)nc(O)c2c1Sc1ccncc1 | > 10 µM | 0.59 µM | > 10 µM | 0.2 µM | > 10 µM | ~10 |  |  |  | 
22 | Cc1ccc2nc(N)nc(O)c2c1Sc1ccnc(C(F)(F)F)c1 | 1.8 µM | 0.024 µM | > 2 µM | 0.028 µM | > 2 µM | >5 |  |  |  | 
23 | Cc1nc2ccc(C)c(Sc3ccc(S(=O)(=O)c4ccccc4)cc3)c2c(=O)[nH]1 | 1.8 µM |  | 2.1 µM |  | 4.5 µM |  |  |  | 4.67 | 
24 | Cc1ccc2nc(N)[nH]c(=O)c2c1Sc1ccncc1 [NOLATREXED] | 1 µM |  | 0.81 µM |  | 1 µM |  | 0.14 µM | 0.049 µM |  | 

Reference: ChEMBL document CHEMBL1126619, “Design of thymidylate synthase inhibitors using protein crystal structures: the synthesis and biological evaluation of a novel class of 5-substituted quinazolinones” (J Med Chem, 1993)
